The subject of data set [1] is LNCaP C4-2. The data set is described as follows: Cytotoxicity against human C4-2 cells assessed as reduction in cell viability measured after 72 hrs by methylene blue staining based assay. Type of data set: functional. Particulars: LNCaP C4-2, 72 h. The method, boiled down:
(§1)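 Methylene blue survival assay. Prostate cancer cells in RPMI with 10% FBS were seeded at 2000–3500 cells/well and exposed to a concentration series for 72 h. Cells were then methanol-fixed, stained with 1% methylene blue in 10 mM borate for 1 h, washed, and the dye dissolved in ethanol/0.1 M HCl (1:1). OD650nm was read. IC50 came from fitted dose–response curves; three independent experiments.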

Data set [2] deals with PC-3. Briefly: Cytotoxicity against human PC3 cells assessed as reduction in cell viability measured after 72 hrs by methylene blue staining based assay. Type of data set: functional. Conditions: PC-3, 72 h. Put shortly:
as §1

Data set [3] relates to LNCaP C4-2. The data set is described as follows: Down regulation of XIAP expression in human C4-2 cells by Western blot analysis. Type of data set: functional, cell-based. (In western blotting, separated proteins are transferred to a membrane and probed.)
Data set [4] deals with LNCaP C4-2. Briefly: Down regulation of survivin expression in human C4-2 cells by Western blot analysis. Type of data set: functional, cell-based.
Data set [5] concerns PC-3. Briefly: Down regulation of survivin expression in human PC3 cells by Western blot analysis. The class given is functional, cell-based.
For a further data set, the species on record is Homo sapiens. The data set is described as follows: Inhibition of p53-large T antigen (unknown origin) dimerization assessed as reduction in SEAP reporter expression measured after 24 hrs by mammalian two hybrid assay. Put shortly: (§2)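 Mammalian two-hybrid assay in DU145 cells seeded at 1 × 10^5/well, cultured 24 h, then transfected with GAL4-DBD (pBIND) and VP16 (pACT) fusions plus pGSEAP reporter and a firefly luciferase plasmid. Survivin–survivin or p53–large T antigen pairs were used; vector served as control. Two days later, cells were treated for 24 h. SEAP was measured by chemiluminescence and normalized using luciferase for transfection efficiency.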

The next data set relates to DU-145. The data set is described as follows: Effect on basal SEAP reporter activity in human DU145 cells measured after 24 hrs by mammalian two hybrid assay. The class given is ADME, cell-based. Particulars: du-145, 24 h. The method, boiled down: as §2
Data set [6] deals with LNCaP C4-2. The data set is described as follows: Cytotoxicity against human C4-2 cells transfected with pcDNA3.1 assessed as reduction in cell viability measured after 72 hrs by methylene blue staining based assay. Type of data set: functional. Particulars: LNCaP C4-2, 72 h. The method, boiled down: as §1
Data set [7] concerns LNCaP C4-2. Briefly: Cytotoxicity against human C4-2 cells transfected with HA-tagged survivin assessed as reduction in cell viability measured after 72 hrs by methylene blue staining based assay. The class given is functional. Conditions: LNCaP C4-2, 72 h.
Data set [8] relates to PC-3. The data set is described as follows: Down regulation of XIAP expression in human PC3 cells by Western blot analysis. Type of data set: functional, cell-based.
The subject of data set [9] is LNCaP C4-2. The data set is described as follows: Down regulation of CIAP1 expression in human C4-2 cells by Western blot analysis. The class given is functional, cell-based.
Data set [10] has as its system PC-3. The data set is described as follows: Down regulation of CIAP1 expression in human PC3 cells by Western blot analysis. Type of data set: functional, cell-based.
The test system of data set [11] is LNCaP C4-2. Briefly: Down regulation of CIAP2 expression in human C4-2 cells by Western blot analysis. The class given is functional, cell-based.
The test system of data set [12] is PC-3. Briefly: Down regulation of CIAP2 expression in human PC3 cells by Western blot analysis. Type of data set: functional, cell-based.
Data set [13] concerns the target Baculoviral IAP repeat-containing protein 5 (Homo sapiens) (UniProt O15392). The data set is described as follows: Inhibition of survivin homodimerization in human C4-2 cells assessed as increase in survivin degradation by measuring survivin half life at 10 uM incubated up to 6 hrs in presence of cycloheximide by Western blot analysis (reference value: 2.2 hrs). Particulars: LNCaP C4-2. Type of data set: cell-based. The method, boiled down: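 C4-2 or PC-3 cells were pretreated with 10 μM cycloheximide for 1 h, then chased with or without 10 μM compound, or with DMSO, for 0–6 h. Remaining survivin was measured by Western blot with actin as loading control. Band densities were quantified from three independent experiments to derive half-life.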

The target is the same in data set [14]. Briefly: Inhibition of survivin homodimerization in human C4-2 cells assessed as increase in survivin degradation in presence of proteasome inhibitor MG132 by Western blot analysis. Type of data set: cell-based. Conditions: LNCaP C4-2. Put shortly:
(§3)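 Cells were pretreated for 1 h with proteasome inhibitor MG132 or bortezomib before compound treatment. Survivin was then assessed by Western blot with actin loading control, quantified from three independent experiments.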

For data set [15] the target is unchanged. The data set is described as follows: Inhibition of survivin homodimerization in human C4-2 cells assessed as increase in survivin degradation in presence of proteasome inhibitor bortezomib by Western blot analysis. Type of data set: cell-based. Conditions: LNCaP C4-2. The method, boiled down:
as §3

Data set [16] has as its system LNCaP C4-2. Briefly: Induction of apoptosis in human C4-2 cells assessed as increase in cleavage of caspase-3 by Western blot analysis. Type of data set: functional, cell-based. The method, boiled down:
(§4)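 C4-2 or PC-3 cells were treated at a range of concentrations, and cleaved caspase 3 was measured by Western blot. Quantification was from three independent experiments.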

Data set [17] has as its system PC-3. The data set is described as follows: Induction of apoptosis in human PC3 cells assessed as increase in cleavage of caspase-3 by Western blot analysis. Type of data set: functional, cell-based. The method, boiled down: as §4
In data set [18] the test system is LNCaP C4-2. Briefly: Induction of apoptosis in human C4-2 cells at 3 uM measured after 48 hrs by Annexin V-FITC/propidium iodide staining based flow cytometry relative to control. The class given is functional. Put shortly: (§5)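 C4-2 or PC-3 cells were treated with 3 μM compound or DMSO for 48 h, harvested, washed, and stained with annexin V-FITC and propidium iodide. Apoptosis was analysed by flow cytometry with excitation at 488 […]; three independent experiments.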
(In flow cytometry, cells or beads pass a laser one at a time.)

In data set [19] the test system is PC-3. Briefly: Induction of apoptosis in human PC3 cells at 3 uM measured after 48 hrs by Annexin V-FITC/propidium iodide staining based flow cytometry relative to control. The class given is functional. The method, boiled down:
as §5

The test system of data set [20] is PC-3. Briefly: Antitumor activity against human PC3 cells xenografted in NSG mouse assessed as suppression of tumor growth at 100 mg/kg, po administered via gavage every other day for 10 times and measured every 2 days during compound dosing. The class given is functional, organism-based. Put shortly: (§6)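 PC-3 cells (3 × 10^6, in media) implanted in hind flanks of 6-week-old male NSG mice. Once tumors reached ~100 mm3, mice were randomized into two groups of 5. Vehicle (90% corn oil/10% DMSO) or 100 mg/kg was given by oral gavage every other day for ten doses. Body weight and tumor size were measured every 2 days. At sacrifice, tumors were excised for survivin Western blot and staining, and major organs were wet-weighed.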

The nature of data set [21]: Toxicity in NSG mouse xenografted in human PC3 cells assessed as effect on body weight at 100 mg/kg, po administered via gavage every other day for 10 times and measured every 2 days during compound dosing. Type of data set: organism-based, PC-3. Conditions: in vivo, 48 h. The method, boiled down:
as §6
(A xenograft is tissue or cells of one species grown in another, often human tumour cells in immunodeficient mice.)

Data set [22] in a line: Toxicity in NSG mouse xenografted in human PC3 cells assessed as effect on heart weight at 100 mg/kg, po administered via gavage every other day for 10 times and measured post last dose. Conditions: in vivo. The class given is organism-based, PC-3. Put shortly:
as §6

A short description of data set [23]: Toxicity in NSG mouse xenografted in human PC3 cells assessed as effect on liver weight at 100 mg/kg, po administered via gavage every other day for 10 times and measured post last dose. Particulars: in vivo. Type of data set: organism-based, PC-3. The method, boiled down: as §6
A short description of data set [24]: Toxicity in NSG mouse xenografted in human PC3 cells assessed as effect on kidney weight at 100 mg/kg, po administered via gavage every other day for 10 times and measured post last dose. Type of data set: organism-based, PC-3. Particulars: in vivo. The method, boiled down:
as §6

A short description of data set [25]: Toxicity in NSG mouse xenografted in human PC3 cells assessed as effect on lung weight at 100 mg/kg, po administered via gavage every other day for 10 times and measured post last dose. Type of data set: organism-based, PC-3. Conditions: in vivo. Put shortly: as §6
Data set [26] in a line: Toxicity in NSG mouse xenografted in human PC3 cells assessed as effect on stomach weight at 100 mg/kg, po administered via gavage every other day for 10 times and measured post last dose. Type of data set: organism-based, PC-3. Conditions: in vivo. Put shortly: as §6
Data set [27] concerns PC-3. The data set is described as follows: Antitumor activity against human PC3 cells xenografted in NSG mouse assessed as reduction in tumor size at 100 mg/kg, po administered via gavage every other day for 10 times and measured post last dose. The class given is functional, organism-based. Put shortly:
as §6

For data set [28], the system named is PC-3. Briefly: Antitumor activity against human PC3 cells xenografted in NSG mouse assessed as change in tumor color at 100 mg/kg, po administered via gavage every other day for 10 times and measured post last dose. Type of data set: functional, organism-based. The method, boiled down:
as §6

Data set [29] concerns the target Baculoviral IAP repeat-containing protein 5 (Homo sapiens) (UniProt O15392). Briefly: In vivo inhibition of survivin in NSG mouse xenografted in human PC3 cells assessed as reduction in survivin expression at 100 mg/kg, po administered via gavage every other day for 10 times and measured post last dose by Western blot analysis. Type of data set: functional, organism-based. Particulars: PC-3. Put shortly: as §6

Data set [30] shares this target. Briefly: In vivo inhibition of survivin in NSG mouse xenografted in human PC3 cells assessed as reduction in survivin expression at 100 mg/kg, po administered via gavage every other day for 10 times and measured post last dose by immunofluorescence analysis. Type of data set: functional, organism-based. Conditions: PC-3. Put shortly:
as §6

Data set [31] is described as follows: Solubility of the compound in corn oil. The class given is physicochemical.
Data set [32] addresses Baculoviral IAP repeat-containing protein 5 (Homo sapiens) (UniProt O15392). The data set is described as follows: Inhibition of survivin homodimerization in human PC3 cells assessed as increase in survivin degradation by measuring survivin half life at 10 uM incubated up to 6 hrs in presence of cycloheximide by Western blot analysis (reference value: 2.3 hrs). Conditions: PC-3.

Data set [33] has as its system PC-3. Briefly: Cytotoxicity against human PC3 cells assessed as reduction in cell viability by MTT assay. Type of data set: functional, cell-based.

SMILES strings stand for the structures. The source made the active and inactive calls. The rule behind the calls is not given here.

Usually IC50 stands for the midpoint of a concentration-inhibition curve.

Baculoviral IAP repeat-containing protein 5 (Homo sapiens), sequence (O15392 whole entry): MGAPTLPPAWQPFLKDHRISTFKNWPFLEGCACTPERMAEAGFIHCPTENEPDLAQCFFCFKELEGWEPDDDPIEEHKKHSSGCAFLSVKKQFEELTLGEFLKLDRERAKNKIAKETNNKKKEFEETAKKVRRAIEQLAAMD

As for `Cc1cccc(Nc2nc3ccccc3nc2Nc2cccc(C)c2C)c1C`, the IC50 in the data set with LNCaP C4-2 [1] was found to be 17.6 µM; in the data set on PC-3 [2] it was 24.8 µM.
As to `Fc1ccc(Nc2nc3ccccc3nc2Nc2ccc(F)cc2)cc1`, the result with LNCaP C4-2 [3], in the data set with PC-3 [8], in the data set with LNCaP C4-2 [9], in the data set on PC-3 [10], in the data set with LNCaP C4-2 [11] and in the data set with PC-3 [12] was inactive. The outcome with LNCaP C4-2 [4], in the data set with PC-3 [5], in the data set on PC-3 [20], in the data set with PC-3 [27] and in the data set on PC-3 [28] was Active. The 50% inhibitory concentration (IC50) in the data set with LNCaP C4-2 [1] was found to be 3.1 µM; with PC-3 [2], 4.8 µM; with LNCaP C4-2 [6] it was 2 µM; with LNCaP C4-2 [7] it was 7 µM. For the same compound, the inhibition result (in the data set filed under Homo sapiens; in data set [14]; in data set [15]) was “inactive” each time. For the same compound, the Activity entry in the data set with DU-145 is “Non-Toxic”; in the data set on LNCaP C4-2 [16], “Dose-dependent effect”; with PC-3 [17], “Dose-dependent effect”; in the data set with LNCaP C4-2 [18], 48%; in the data set on PC-3 [19], 39%; in data set [21] it was “Non-Toxic”. Besides, the Activity entry in data set [22], in data set [23], in [24], in data set [25] and in data set [26] was “Non-Toxic” in each case. In addition, the T1/2 was determined as 50 min in data set [13] and 25 min in data set [32]. Also, the inhibition result in data set [29] and in data set [30] was “Active” in each case. The solubility entry in data set [31] is recorded as “Soluble”.
`Cc1ccc(-c2ccc(/C=N/Nc3nc4nonc4nc3Nc3ccc(Br)cc3)o2)cc1Cl`: in the data set with PC-3 [33], the IC50 turned out to be 3.3 µM.
On the same count and under the same terms, to `Cc1cccc(Nc2nc3nonc3nc2N/N=C/c2ccc(-c3ccc(Cl)c([N+](=O)[O-])c3)o2)c1C` belongs 7.2 µM; to `O=C1N=c2ccc(Nc3nc4nonc4nc3N/N=C/c3ccccc3OCc3ccc(Cl)cc3Cl)cc2=N1`, 60.3 µM.
As to `CC(C)(C)c1ccc(Nc2nc3ccccc3nc2Nc2ccc(C(C)(C)C)cc2)cc1`, the IC50 turned out to be 18.6 µM with LNCaP C4-2 [1] and 18.2 µM with PC-3 [2].
`Cc1cccc(Nc2nc3nonc3nc2N/N=C/c2cc3c(cc2[N+](=O)[O-])OCO3)c1C`: in the data set with PC-3 [33], the IC50 stood at 2.6 µM.
Take `O=C(Nc1nc2ccccc2nc1Nc1ccc(F)cc1)c1ccc2c(c1)OCO2`: the half-maximal inhibitory concentration (IC50) amounted to 14.3 µM in the data set with LNCaP C4-2 [1] and 20.7 µM with PC-3 [2].
Taken in the same sequence, the figures for `Cc1cccc(Nc2nc3nonc3nc2N/N=C/c2ccc(-c3cccc(C(=O)O)c3)o2)c1C` were 9.1 µM and 8.1 µM.
Taken in the same sequence, the figures for `O=C(Nc1nc2ccccc2nc1Nc1ccc(F)cc1)c1ccccc1` were 12.7 µM and 19.7 µM.
Regarding `CCOC(=O)c1ccc(Nc2nc3nonc3nc2N/N=C/c2c[nH]nc2-c2ccccc2)cc1`, the IC50 in the data set on PC-3 [33] was found to be 3.5 µM.
